Hits are enriched below; roughly 2.1% of the tested compounds scored in any of these assays.
APJ agonist – activates the human apelin receptor APJ; 330,000 compounds, 0.11% hits; activation, % at 20 µM; AID 2520; P35414; CHO-K1 APJ PathHunter beta-arrestin, luminescence; 0% DMSO wells, 100% apelin;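 active = activation more than six SD over the plate average, tested at 20 µM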;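 note: 0% = DMSO alone and 100% = apelin-13 at 10 nM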
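Material: CHO-K1 APJ beta-arrestin complementation cell line; Input: cell density 1000 per well; Incubation: compound stimulation 90 min at 25 °C, detection 60 min; Signal: luminescence from split beta-galactosidase complementation, Galacton Star/Emerald II substrate; Controls: DMSO-only wells as negative, 10 nM Apelin-13 as positive control.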
HTR2A ag – mouse HTR2A agonism via beta-arrestin recruitment. P35363. CHO-K1 mHTR2A beta-arrestin complementation, luminescence; percent of 30 µM serotonin response. activation, % at 7.6 µM. 360,000 compounds, 0.66% hits. AID 624169;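 active = activation above a run cutoff, the mean activation of all tested compounds plus 3 SD, cut at about 14% in these data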;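 note: 0% = plate median of compound wells and 100% = 30 µM serotonin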
Target sequence (P35363 whole entry, looked up): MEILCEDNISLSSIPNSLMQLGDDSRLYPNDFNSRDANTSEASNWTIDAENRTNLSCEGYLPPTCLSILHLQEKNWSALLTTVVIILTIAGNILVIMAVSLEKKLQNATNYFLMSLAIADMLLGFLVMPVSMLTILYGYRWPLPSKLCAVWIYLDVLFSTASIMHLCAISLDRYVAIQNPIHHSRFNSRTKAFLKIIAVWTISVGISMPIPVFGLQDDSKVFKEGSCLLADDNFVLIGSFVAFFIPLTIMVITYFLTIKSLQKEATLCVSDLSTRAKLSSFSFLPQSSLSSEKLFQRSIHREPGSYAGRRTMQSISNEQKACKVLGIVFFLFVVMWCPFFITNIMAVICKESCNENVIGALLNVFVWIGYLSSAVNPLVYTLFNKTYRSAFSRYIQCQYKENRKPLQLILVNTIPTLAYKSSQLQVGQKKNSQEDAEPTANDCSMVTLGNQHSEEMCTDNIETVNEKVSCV
CXCR6 block – blocks human CXCR6 beta-arrestin recruitment; O00574; CHO-K1 PathHunter CXCR6 beta-arrestin, luminescence; inhibition, % at 20 µM; 360,000 compounds, 0.36% hits; AID 602244; in the data active = inhibition above about 34%, passing the limit was not always enough;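 note: antagonist mode with CXCL16 agonist at 10 nM final; 0% = 10 nM CXCL16 with DMSO and 100% = unstimulated wells without agonist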
EBI2 antag – blocks human EBI2 receptor beta-arrestin signaling | P32249 | 360,000 compounds, 0.81% hits | EBI2 beta-arrestin recruitment, luminescence, 7a,25-OHC stimulated | inhibition, % at 5 µM; in the data active = inhibition above about 38%;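 note: enzyme fragment complementation signal reports receptor beta-arrestin coupling in cells; 0% = agonist plus DMSO wells and 100% = wells without agonist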
CCR6 antagonist – blocks CCL20-driven beta-arrestin recruitment at human CCR6. P51684. CHO-K1 CCR6 PathHunter beta-arrestin, luminescence, CCL20-stimulated. inhibition, % at 20 µM. 340,000 compounds, 0.49% hits. AID 493098;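 active = compounds whose inhibition of the agonist-driven luminescence signal at 20 µM reaches about 50%, limit read from the data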;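 note: cells stimulated with CCL20 at 14 nM final; plate controls were DMSO with CCL20 for no effect and DMSO without agonist for full effect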
APJ antag – antagonists of human APJ apelin receptor; inhibition, % at 20 µM; CHO-K1 APJ beta-arrestin complementation, luminescence; AID 2521; 330,000 compounds, 0.32% hits;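 active = inhibition above about 40% at 20 µM, limit read from the data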;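 note: cells challenged with 10 nM apelin-13 agonist together with compound; plate controls were apelin-13 plus DMSO wells for no effect and DMSO wells lacking apelin-13 for full effect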
EBI2 conf – confirmation of human EBI2 receptor antagonists; AID 651997; inhibition, % at 5 µM; EBI2 beta-arrestin luminescence, 7a,25-OHC antagonism; shares compounds with EBI2 antag; 2,400 compounds, 29% hits;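 active = inhibition of at least 50%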
EBI2 agonist – activates EBI2, counter-screen for EBI2 antagonists; EBI2-expressing cells, agonist mode, luminescence, 60 min; 0% vehicle, 100% 7α,25-dihydroxycholesterol control; 2,400 tested, under 10 active; AID 652000; activation, % at 5 µM; shares compounds with EBI2 antag;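 active = activation of at least 50%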
bGal cs – inhibits E. coli beta-galactosidase, counter-screen for EBI2 antagonists; shares compounds with EBI2 antag; purified beta-galactosidase, luminescent Galacton Star, 15 min; inhibition, % at 5 µM; 2,400 compounds, 1% hits; AID 652176;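 active = replicate-average signal at least 3 plate SD below neutral wells, shown as high inhibition, flagging enzyme-inhibiting false positives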;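 note: 0% = DMSO wells with enzyme and 100% = wells lacking enzyme; higher means stronger loss of beta-gal luminescence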
* hit, by the source's call; x = no result shown.

SMILES | APJ agonist | HTR2A ag | CXCR6 block | EBI2 antag | CCR6 antagonist | APJ antag | EBI2 conf | EBI2 agonist | bGal cs
O=C(N/N=C/c1cccc2nccnc12)c1ccncc1 | 3 | -3 | -8 | 6 | 0 | 15 | x | x | x
CCCCN(C)C(=O)c1cc2cc3ccc(OC)cc3nc2o1 | -3 | 1 | 13 | -2 | 11 | -2 | x | x | x
O=C(c1cc2cc(Cl)ccc2o1)N1CCCCCC1 | 1 | -9 | 0 | 47* | 9 | 9 | 20 | 1 | 12
Cc1ccc(CON=C2CCN(c3ncc(C(F)(F)F)cc3Cl)CC2)cc1 | 0 | 1 | 1 | 43* | -18 | 12 | 4 | 0 | -12
COc1cc(/C=C2\SC(=S)N(NC(C)=O)C2=O)ccc1OC(=O)c1ccco1 | -7 | -9 | 27 | -23 | 47 | -13 | x | x | x
N#Cc1ccc(C(=O)N2CCN(S(=O)(=O)c3ccc(Cl)s3)CC2)cc1 | 3 | -8 | -5 | 56* | 20 | 32 | 31 | 0 | 7
O=C(CCCc1nc2ccccc2s1)NC(c1ccccc1)c1ccccc1 | -5 | -1 | -2 | 77* | -8 | 13 | 38 | -1 | -12
O=C1C(=O)N(C2CCS(=O)(=O)C2)C(c2cccc(O)c2)/C1=C(/O)c1ccc(Cl)cc1 (centres undefined) | 4 | 4 | -9 | -17 | 14 | 3 | x | x | x
COC(=O)c1cccc(NC(=O)CSc2nnc(COc3ccccc3)n2C)c1 | -2 | -3 | -34 | -5 | 15 | -4 | x | x | x
COc1ccc(CCNC(=S)N2CCN(S(=O)(=O)c3ccc(C)cc3)CC2)cc1 | 7 | -4 | 1 | 52* | 16 | 14 | 43 | 1 | 0
Cc1ccc(S(=O)(=O)N2CCN(C(=O)c3ccc4ccccc4n3)CC2)c(C)c1 | -2 | -9 | 3 | 55* | 2 | -13 | 45 | 1 | 7
Cc1[nH]c(-c2ccc(F)cc2)cc1C(=O)N1CCN(c2ccc(Cl)cc2)CC1 | 1 | 6 | -16 | 73* | -4 | 0 | 47 | 0 | -6
COc1ccc2cc3cc(C(=O)NCC4CCCO4)oc3nc2c1 (centres undefined) | 2 | 2 | -2 | -13 | -10 | 13 | x | x | x
Cc1ccccc1OCC(=O)NNC(=O)C1CCN(c2ncnc3sc(C)c(C)c23)CC1 | 4 | 2 | -13 | 50* | -9 | -14 | 20 | 1 | 6
O=C(Nc1ccc(Cl)cc1)Nn1cnnc1 | 0 | -1 | 10 | -4 | 12 | -1 | x | x | x
CCc1cc(-c2nc(N)ncc2-c2ccc(Br)cc2)c(O)cc1OC | -1 | -6 | 4 | 77* | -7 | 7 | 48 | -1 | -6
COc1ccc(C(NC(=O)/C=C/c2ccco2)c2ccc(OC)c(OC)c2)cc1 (centres undefined) | 3 | 6 | 10 | -8 | 9 | 12 | x | x | x
CC(C)C1CCN(C(=O)C2CCC(=O)N(CCc3ccc(Cl)cc3)C2)CC1 (centres undefined) | -2 | 0 | -9 | 79* | 5 | -3 | 50* | 0 | 12
Cc1ccc(NC2=CC(=O)CC(c3ccccc3)C2)cc1 (centres undefined) | 0 | -3 | -6 | 55* | 6 | 2 | 42 | 2 | 5
Cc1nn2c(-c3ccco3)nnc2c2ccccc12 | 2 | -1 | 2 | -6 | -6 | -5 | x | x | x
Oc1cc2c(cc1O)C(c1ccccc1)CNCC2 (centres undefined) | -1 | 14 | -4 | -7 | 14 | 2 | x | x | x
CCOC(=O)N1CCN(C(=O)COc2ccc(Br)cc2Cl)CC1 | -1 | 1 | 6 | 62* | 16 | 8 | 28 | 1 | 2
COc1ccc(CCNC(=O)/C=C/c2cc(OC)c(OC)c(OC)c2)cc1OC | -3 | 5 | -2 | 37* | 8 | 8 | 18 | 1 | 11
COc1ccc(N2CCN(C(=O)c3ccc4c(c3)CC(c3ccccc3)OC4=O)CC2)cc1 (centres undefined) | -9 | -1 | 5 | 91* | 9 | 21 | 78* | 0 | 6
c1ccc(-c2csc(Nc3nc(N4CCOCC4)nc(N4CCOCC4)n3)n2)cc1 | 5 | 0 | -3 | 50* | -6 | 0 | 37 | -1 | -10
SMILES | APJ agonist | HTR2A ag | CXCR6 block | EBI2 antag | CCR6 antagonist | APJ antag | EBI2 conf | EBI2 agonist | bGal cs
CCN1/C(=C2\C(=O)N(C)C(=S)N2C)C=Cc2cc(OC)ccc21 | -5 | 0 | 11 | -4 | 20 | 21 | x | x | x
O=C(c1cc2c(ccc3ccccc32)o1)N1CCCCC1 | -5 | 0 | -3 | 51* | 8 | 2 | 27 | 0 | 6
CCCOC1CCCN(C(=O)c2ccc(OC3CCN(C(=O)COC)CC3)cc2)C1 (centres undefined) | -6 | -8 | 0 | 8 | 9 | -3 | x | x | x
COc1cc(-c2nc3ccccn3c2NCc2ccccc2)ccc1SC1CCCCC1 | -7 | -8 | -7 | 24 | -2 | -4 | x | x | x
COc1ccc(NC(=O)c2csc(Cc3ccccc3)n2)cc1 | 3 | 2 | -13 | 40* | 13 | 9 | 35 | 0 | -17
CCOc1ccc(NC(=O)C2CCN(S(=O)(=O)c3c(C)noc3C)CC2)cc1 | 11 | 0 | -8 | -7 | 5 | -7 | x | x | x
Cc1nc(N2CCCCC2C)c2c(C)c(C(=O)Nc3cccc(C(F)(F)F)c3)sc2n1 (centres undefined) | 1 | 0 | -3 | 76* | 9 | -6 | 19 | 2 | 5
Cc1ccc(N(C(=O)c2snc(C(N)=O)c2N)C(C(=O)NC2CCCC2)c2ccc(C)o2)cc1 (centres undefined) | -1 | 6 | 2 | 68* | 2 | 20 | 70* | -2 | -21
O=C(NCC(c1ccc(F)cc1)N1CCOCC1)c1ccc(C(=O)c2ccccc2)cc1 (centres undefined) | -3 | -6 | -3 | -10 | 16 | 16 | x | x | x
N#CC(C#N)=C1c2cc(S(=O)(=O)NCCO)ccc2-c2ccc(S(=O)(=O)NCCO)cc21 | 10 | 3 | -16 | -7 | 11 | -82 | x | x | x

Assay outcomes as filed in PubChem.
